According to ChEMBL document CHEMBL3792375, “Strategies for improving the solubility and metabolic stability of griseofulvin analogues” (Eur J Med Chem, 2016):
Converted amounts (≈) assume the structure as drawn.

Legend:
[1] = Thermodynamic solubility in PBS buffer at 1 mg after 12 hrs by HPLC analysis; type: physicochemical; details: read-out: Therm_solubility
Procedure, shortened: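 Solubility was measured in PBS, with the dissolved compound quantified by HPLC. The HPLC setup has a lower detection limit.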

[2] = Half life in mouse liver microsomes by HPLC analysis in presence of NADPH; type: ADME
Procedure, shortened: (§1)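 Male mouse or rat liver microsomes. Each run was done in triplicate, with a matching control that had no cofactor added. Samples were taken at set times, and the remaining non-degraded compound was quantified by analytical HPLC peak area. Half-life was calculated from linear plots.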

[3] = Half life in rat liver microsomes by HPLC analysis in presence of NADPH; type: ADME; procedure, shortened: as §1
MDA-MB-231 = assay: Cytotoxicity against human MDA-MB-231 cells assessed as reduction in cell viability after 72 hrs by celltiter Glo assay; type: functional, cell-based; details: MDA-MB-231, 72 h
Procedure, shortened: (§2)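 Antiproliferative IC50 was determined against viable cells using a luminescent ATP read-out.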

U2OS = assay: Cytotoxicity against human U2OS cells assessed as reduction in cell viability after 72 hrs by celltiter Glo assay; type: functional, cell-based; procedure, shortened: as §2
Liver = assay: Drug metabolism in mouse liver microsomes assessed as position 4/6 CH3 cleavage by LC-MS analysis; type: ADME
Liver microsome = assay: Drug metabolism in rat liver microsomes assessed as position 4/6 CH3 cleavage by LC-MS analysis; type: ADME
[4] = Cytotoxicity against human SCC114 cells assessed as reduction in cell viability after 24 hrs by MTT assay; type: functional, cell-based; details: SCC114, 24 h
HeLa = assay: Cytotoxicity against human HeLa cells assessed as reduction in cell viability after 24 hrs by MTT assay; type: functional, cell-based

| solubility thermodynamic at 12 h [1] [µg/mL] | half-life [2] [min] | half-life [3] [min] | Drug metabolism (Liver) | Drug metabolism (Liver microsome) | Structure (SMILES) | IC50 (MDA-MB-231) [µM] | IC50 (U2OS) [µM] | IC50 [4] [µM] | IC50 (HeLa) [µM] |
| --- | --- | --- | --- | --- | --- | --- | --- | --- | --- |
| 3 (≈ 6.76 µM) | 45 | 57 | – | – | COc1cc(OC)c2c(c1Cl)O[C@]1(C2=O)C(OCc2ccccc2)=C/C(=N\O)C[C@H]1C | 1.29 | 1.61 | – | – |
| – | – | – | metabolite_detected | metabolite_detected | [2H]C([2H])([2H])OC1=CC(=O)C[C@@H](C)[C@]12Oc1c(Cl)c(OC)cc(OC)c1C2=O | – | – | – | – |
| < 0.3 | 31 | 53 | – | – | COc1cc(OC(F)F)c(Cl)c2c1C(=O)[C@@]1(O2)C(OCc2ccccc2)=CC(=O)C[C@H]1C | 5.34 | 5.56 | – | – |
| 7.7 (≈ 21.8 µM) | 37 | 58 | – | – | COC1=CC(=O)C[C@@H](C)[C@]12Oc1c(Cl)c(OC)cc(OC)c1C2=O [GRISEOFULVIN] | 25.3 | 22.4 | 35 | 75 |
| 0.3 (≈ 0.7 µM) | 27 | 60 | – | – | COc1cc(OC)c2c(c1Cl)O[C@]1(C2=O)C(OCc2ccccc2)=CC(=O)C[C@H]1C | 1.62 | 1.45 | – | – |
| > 1000 | 339 | 449 | – | – | COc1cc(OC)c2c(c1Cl)O[C@]1(C2=O)C(OCc2ccccc2)=C/C(=N\OCC(=O)O)C[C@H]1C | 10.1 | 14.1 | – | – |
| < 0.3 | 11 | 26 | – | – | COc1cc(OC(F)F)c2c(c1Cl)O[C@]1(C2=O)C(OCc2ccccc2)=CC(=O)C[C@H]1C | 11.8 | 14.3 | – | – |
